Results reported in ChEMBL document CHEMBL1134340, “GnRH antagonists: a new generation of long acting analogues incorporating p-ureido-phenylalanines at positions 5 and 6” (J Med Chem, 2001).
Converted amounts (≈) assume the structure as drawn. *1 amine or outer side, *2 acyl side, *3 side chain or, on linkers, in order; H or OH if unused. Where a SMILES comes first, the peptide text is derived from it. [ ]: non-standard residue; d: D form. Phe(4-NH(5-NH2triazol-3-yl)) = Nc1nc(Nc2ccc(C[C@H](N)C(=O)O)cc2)n[nH]1; X1 = Nc1nc(Nc2ccc(C[C@@H](N[*:1])C(=O)[*:2])cc2)n[nH]1; dPhe(4-NHCONH2) = NC(=O)Nc1ccc(C[C@@H](N)C(=O)O)cc1; Phe(4-NHCONH2) = NC(=O)Nc1ccc(C[C@H](N)C(=O)O)cc1; d(hArg(Et2)) = CCN=C(NCC)NCCCC[C@@H](N)C(=O)O; hArg(Et2) = CCN=C(NCC)NCCCC[C@H](N)C(=O)O; dPhe(4-Cl) = N[C@H](Cc1ccc(Cl)cc1)C(=O)O; d2Nal = N[C@H](Cc1ccc2ccccc2c1)C(=O)O; Lys(iPr) = CC(C)NCCCC[C@H](N)C(=O)O; dCit = NC(=O)NCCC[C@@H](N)C(=O)O; d3Pal = N[C@H](Cc1cccnc1)C(=O)O

Assays:
[1] = species: Rattus norvegicus; assay: Compound was tested for inhibition of Leutenizing hormone release at 24 hours (very short duration) in castrated male rat assay; NI means no inhibition at 24 hr; type: functional, organism-based
Outline: (§1)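 Male Sprague-Dawley rats (180-200 g), castrated under ether 10 days earlier, 5 per group. 50 µg/rat given sc in 100 µL 40 mM phosphate buffer with 0.1% BSA and 0.6% DMSO; acyline run as internal standard. Tail blood taken predose and at 24, 48, 72, 96 (sometimes 120) h; plasma LH by RIA. Duration classed by >80% LH inhibition at each time.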

[2] = species: Rattus norvegicus; assay: Compound was tested for histamine release at a concentration of 150 ug/mL; type: functional
Outline: (§2)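 Sprague-Dawley rat peritoneal mast cells, Percoll-purified, in heparinized balanced salt solution with albumin, pH 7.2. Cells exposed to compound or vehicle for 2 min at 37 °C. Supernatant histamine measured spectrofluorometrically after o-phthalaldehyde derivatization; pellets lysed for retained histamine. Reported as % of total histamine released, corrected for spontaneous release in vehicle.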

[3] = molecular target: T1, Gonadotropin-releasing hormone receptor (Homo sapiens, UniProt P30968); assay: Antagonism of human GnHR receptor, determined in a reporter gene assay in HEK293 cells; type: functional, cell-based
T1 sequence (P30968 whole entry): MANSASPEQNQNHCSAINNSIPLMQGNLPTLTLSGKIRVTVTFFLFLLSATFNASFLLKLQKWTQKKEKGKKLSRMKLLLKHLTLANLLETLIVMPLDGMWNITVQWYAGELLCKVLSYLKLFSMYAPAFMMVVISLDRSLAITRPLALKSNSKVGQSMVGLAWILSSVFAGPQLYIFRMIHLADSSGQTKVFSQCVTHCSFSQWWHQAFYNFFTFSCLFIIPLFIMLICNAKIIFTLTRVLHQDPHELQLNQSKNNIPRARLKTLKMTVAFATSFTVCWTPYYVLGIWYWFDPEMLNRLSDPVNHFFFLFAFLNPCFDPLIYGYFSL
Outline: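 HEK293 cells stably expressing cloned human GnRH receptor plus luciferase reporter under LH alpha subunit promoter, plated 24 h before assay. Compound in 1% DMSO added 10 min at 37 °C, then GnRH at 3 nM final; 5 h incubation, luciferase luminescence read. Six concentrations in duplicate; blank-subtracted cps as % of GnRH control; mean of two determinations.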

[4] = molecular target: T1, Gonadotropin-releasing hormone receptor; assay: Competitive antagonism of GnRH-induced response in the reporter gene assay; type: functional; conditions: for Kb: read-out: pA2 (converted)
Outline: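 Same HEK293 human GnRH receptor luciferase reporter cells. Seven-point GnRH curve (10 µM to 10 pM final) run in duplicate without or with four to five increasing compound concentrations (10 min preincubation, 37 °C), then 5 h and luminescence. GnRH EC50 at each level by four-parameter logistic fit, giving pA2; mean of two determinations in duplicate.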

[5] = species: Rattus norvegicus; assay: Compound was tested for inhibition of Leutenizing hormone release at 96 hours (very long duration) in castrated male rat assay; type: functional; parameters: concentration or dose not given beside the values; outline: as §1
[6] = species: Rattus norvegicus; assay: Effective dose for histamine release was determined; type: functional
Outline: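 ED50 for histamine release calculated from % release values across concentrations in rat peritoneal mast cell assay (2 min, 37 °C, o-phthalaldehyde fluorometric read-out, corrected for vehicle release).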

[7] = species: Rattus norvegicus; assay: Compound was tested for histamine release at a concentration of 100 ug/mL; type: functional; outline: as §2
[8] = species: Rattus norvegicus; assay: Compound was tested for histamine release at a concentration of 300 ug/mL; type: functional; outline: as §2
[9] = species: Rattus norvegicus; assay: Compound was tested for inhibition of Leutenizing hormone release at 72 hours (long duration) in castrated male rat assay; type: functional; parameters: concentration or dose not given beside the values; outline: as §1
[10] = species: Rattus norvegicus; assay: Compound was tested for histamine release at a concentration of 30 ug/mL; type: functional; outline: as §2
[11] = species: Rattus norvegicus; assay: Compound was tested for histamine release at a concentration of 10 ug/mL; type: functional; outline: as §2
[12] = species: Rattus norvegicus; assay: Compound was tested for inhibition of Leutenizing hormone release at 48 hours (intermediate duration) in castrated male rat assay; type: functional; outline: as §1
[13] = species: Rattus norvegicus; assay: Compound was tested for histamine release at a concentration of 1 ug/mL; type: functional; outline: as §2
[14] = species: Rattus norvegicus; assay: Compound was tested for histamine release at a concentration of 3 ug/mL; type: functional; outline: as §2

Row | SMILES | NI [1] | ED50 [6] [µg/mL] | HR [7] [%] | IC50 [3] [nM] | Kb [4] [nM] | Inhibition [9] [%] | HR [10] [%] | HR [11] [%] | other results
1 | CC(=O)Nc1ccc(C[C@@H](NC(=O)[C@H](CNC(=O)[C@@H]2CC(=O)NC(=O)N2)NC(=O)[C@H](CO)NC(=O)[C@@H](Cc2cccnc2)NC(=O)[C@@H](Cc2ccc(Cl)cc2)NC(=O)[C@@H](Cc2ccc3ccccc3c2)NC(C)=O)C(=O)N[C@@H](CC(C)C)C(=O)N[C@@H](CCCCNC(C)C)C(=O)N2CCC[C@H]2C(=O)N[C@H](C)C(N)=O)cc1 | no inhibition at 24 hr |  |  |  |  |  |  |  | HR [2]: 96%
2 | CC(=O)N[C@H](Cc1ccc2ccccc2c1)C(=O)N[C@H](Cc1ccc(Cl)cc1)C(=O)N[C@H](Cc1cccnc1)C(=O)N[C@@H](CO)C(=O)N[C@@H](Cc1ccc(NC(=O)[C@H]2CC(=O)NC(=O)N2)cc1)C(=O)N[C@H](Cc1ccc(NC(N)=O)cc1)C(=O)N[C@@H](CC(C)C)C(=O)N[C@@H](CCCCNC(C)C)C(=O)N1CCC[C@H]1C(=O)N[C@H](C)C(N)=O |  | 170 (≈ 104 µM) | 54 |  |  |  |  |  | IC50 ([3]; hek293): 3 nM; pA2 [4]: 8.8; Inhibition [5]: >80%; HR [8]: 68%
3 | CC(=O)Nc1ccc(C[C@H](NC(=O)[C@H](CO)NC(=O)[C@@H](Cc2cccnc2)NC(=O)[C@@H](Cc2ccc(Cl)cc2)NC(=O)[C@@H](Cc2ccc3ccccc3c2)NC(C)=O)C(=O)N[C@H](Cc2ccc(NC(C)=O)cc2)C(=O)N[C@@H](CC(C)C)C(=O)N[C@@H](CCCCNC(C)C)C(=O)N2CCC[C@H]2C(=O)N[C@H](C)C(N)=O)cc1 [ACYLINE] |  | 66 (≈ 43 µM) | 56 | 6.8 | 2.51 | >80 | 43 |  | HR [8]: 87%
4 | CC(=O)Nc1ccc(C[C@@H](NC(=O)[C@@H](NC(=O)[C@H](CO)NC(=O)[C@@H](Cc2cccnc2)NC(=O)[C@@H](Cc2ccc(Cl)cc2)NC(=O)[C@@H](Cc2ccc3ccccc3c2)NC(C)=O)N(C)C(N)=O)C(=O)N[C@@H](CC(C)C)C(=O)N[C@@H](CCCCNC(C)C)C(=O)N2CCC[C@H]2C(=O)N[C@H](C)C(N)=O)cc1 | no inhibition at 24 hr |  |  |  |  |  |  |  | 
5 | CC(=O)N[C@H](Cc1ccc2ccccc2c1)C(=O)N[C@H](Cc1ccc(Cl)cc1)C(=O)N[C@H](Cc1cccnc1)C(=O)N[C@@H](CO)C(=O)N[C@@H](Cc1ccc(NC(N)=O)cc1)C(=O)N[C@H](Cc1ccc(NC(N)=O)cc1)C(=O)N[C@@H](CC(C)C)C(=O)N[C@@H](CCCCNC(C)C)C(=O)N1CCC[C@H]1C(=O)N[C@H](C)C(N)=O (Ac-[d2Nal][dPhe(4-Cl)][d3Pal]S[Phe(4-NHCONH2)][dPhe(4-NHCONH2)]L[Lys(iPr)]P[dA]-NH2) |  |  | 153 | 2.8 | 1.58 | >80 | 75 | <10 | 
6 | CC(=O)N[C@H](Cc1ccc2ccccc2c1)C(=O)N[C@H](Cc1ccc(Cl)cc1)C(=O)N[C@H](Cc1cccnc1)C(=O)N[C@@H](CO)C(=O)N[C@@H](Cc1ccc(Nc2n[nH]c(N)n2)cc1)C(=O)N[C@H](Cc1ccc(Nc2n[nH]c(N)n2)cc1)C(=O)N[C@@H](CC(C)C)C(=O)N[C@@H](CCCCNC(C)C)C(=O)N1CCC[C@H]1C(=O)N[C@H](C)C(N)=O.CC(=O)O [PRAZARELIX ACETATE] (Ac-[d2Nal][dPhe(4-Cl)][d3Pal]S[Phe(4-NH(5-NH2triazol-3-yl))][X1]L[Lys(iPr)]P[dA]-NH2) |  | 19 | 93 | 6.9 | 1.58 | >80 | 70 | 17 | 
7 | CC(=O)N[C@H](Cc1ccc2ccccc2c1)C(=O)N[C@H](Cc1ccc(Cl)cc1)C(=O)N[C@H](Cc1cccnc1)C(=O)N[C@@H](CO)C(=O)N[C@@H](Cc1ccc(NC(=O)[C@H]2CC(=O)NC(=O)N2)cc1)C(=O)N[C@H](Cc1ccc(CNC(N)=O)cc1)C(=O)N[C@@H](CC(C)C)C(=O)N[C@@H](CCCCNC(C)C)C(=O)N1CCC[C@H]1C(=O)N[C@H](C)C(N)=O |  |  |  |  |  |  |  |  | Inhibition [12]: >80%
8 | CC(=O)O.CC(=O)O.CC/N=C(\NCC)NCCCC[C@H](NC(=O)[C@H](CC(C)C)NC(=O)[C@@H](CCCCN/C(=N/CC)NCC)NC(=O)[C@H](Cc1ccc(O)cc1)NC(=O)[C@H](CO)NC(=O)[C@@H](Cc1cccnc1)NC(=O)[C@@H](Cc1ccc(Cl)cc1)NC(=O)[C@@H](Cc1ccc2ccccc2c1)NC(C)=O)C(=O)N1CCC[C@H]1C(=O)N[C@H](C)C(N)=O [GANIRELIX ACETATE] (Ac-[d2Nal][dPhe(4-Cl)][d3Pal]SY[d(hArg(Et2))]L[hArg(Et2)]P[dA]-NH2) |  | 11 | 62 |  |  |  | 57 | 30 | Inhibition [12]: >80%
9 | CC(=O)N[C@H](Cc1ccc2ccccc2c1)C(=O)N[C@H](Cc1ccc(Cl)cc1)C(=O)N[C@H](Cc1cccnc1)C(=O)N[C@@H](CO)C(=O)N[C@@H](CCCCNC(=O)[C@H]1CC(=O)NC(=O)N1)C(=O)N[C@H](CCCCNC(=O)[C@@H]1CC(=O)NC(=O)N1)C(=O)N[C@@H](CC(C)C)C(=O)N[C@@H](CCCCNC(C)C)C(=O)N1CCC[C@H]1C(=O)N[C@H](C)C(N)=O | no inhibition at 24 hr |  |  |  |  |  |  |  | 
10 | CC(=O)N[C@H](Cc1ccc2ccccc2c1)C(=O)N[C@H](Cc1ccc(Cl)cc1)C(=O)N[C@H](Cc1cccnc1)C(=O)N[C@@H](CO)C(=O)N[C@@H](Cc1ccc(O)cc1)C(=O)N[C@H](CCCNC(N)=O)C(=O)N[C@@H](CC(C)C)C(=O)N[C@@H](CCCNC(=N)N)C(=O)N1CCC[C@H]1C(=O)N[C@H](C)C(N)=O [CETRORELIX] (Ac-[d2Nal][dPhe(4-Cl)][d3Pal]SY[dCit]LRP[dA]-NH2) |  | 1.3 (≈ 0.908 µM) |  | 4.2 | 1.26 | >80 |  | 64 | HR [13]: 34%; HR [14]: 5%
